According to ChEMBL document CHEMBL4406919, “Structure-Based Design of Selective, Covalent G Protein-Coupled Receptor Kinase 5 Inhibitors” (ACS Med Chem Lett, 2019):

Assays:
Rhodopsin kinase GRK1 [1] = target: T1, Rhodopsin kinase GRK1 (Bos taurus, UniProt P28327); test: Displacement of BODIPY TR-ADP from bovine GRK1 (1 to 535 residues) preincubated for 10 mins followed by compound addition and measured after 10 to 15 mins by fluorescence polarization displacement assay
T1 sequence (P28327 whole entry): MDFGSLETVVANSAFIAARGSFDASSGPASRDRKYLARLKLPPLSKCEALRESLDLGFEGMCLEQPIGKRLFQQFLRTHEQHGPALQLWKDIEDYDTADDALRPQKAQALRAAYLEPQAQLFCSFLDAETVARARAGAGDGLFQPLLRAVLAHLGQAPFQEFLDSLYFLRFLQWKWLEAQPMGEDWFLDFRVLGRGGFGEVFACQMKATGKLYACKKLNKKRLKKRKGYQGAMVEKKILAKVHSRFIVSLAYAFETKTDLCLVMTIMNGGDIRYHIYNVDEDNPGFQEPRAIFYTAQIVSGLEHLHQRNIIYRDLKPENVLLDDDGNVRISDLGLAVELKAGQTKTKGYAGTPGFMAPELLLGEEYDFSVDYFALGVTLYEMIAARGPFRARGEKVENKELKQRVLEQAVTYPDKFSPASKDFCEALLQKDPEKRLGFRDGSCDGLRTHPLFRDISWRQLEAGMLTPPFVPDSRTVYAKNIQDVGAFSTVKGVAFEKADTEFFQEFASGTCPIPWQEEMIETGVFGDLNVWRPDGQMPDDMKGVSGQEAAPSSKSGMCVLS

[2] = target: T2, G protein-coupled receptor kinase 5 (Homo sapiens, UniProt P34947); test: Displacement of BODIPY TR-ADP from GRK5 (unknown origin) preincubated for 10 mins followed by compound addition and measured after 10 to 15 mins by fluorescence polarization displacement assay
[3] = target: T2, G protein-coupled receptor kinase 5; test: Inhibition of human GRK5 using tubulin as substrate measured after 4 hrs by [gamma-32P]-ATP assay
[4] = target: T3, Beta-adrenergic receptor kinase 1 (Bos taurus, UniProt P21146); test: Inhibition of bovine GRK2 using tubulin as substrate measured after 4 hrs by [gamma-32P]-ATP assay
T3 sequence (P21146 whole entry): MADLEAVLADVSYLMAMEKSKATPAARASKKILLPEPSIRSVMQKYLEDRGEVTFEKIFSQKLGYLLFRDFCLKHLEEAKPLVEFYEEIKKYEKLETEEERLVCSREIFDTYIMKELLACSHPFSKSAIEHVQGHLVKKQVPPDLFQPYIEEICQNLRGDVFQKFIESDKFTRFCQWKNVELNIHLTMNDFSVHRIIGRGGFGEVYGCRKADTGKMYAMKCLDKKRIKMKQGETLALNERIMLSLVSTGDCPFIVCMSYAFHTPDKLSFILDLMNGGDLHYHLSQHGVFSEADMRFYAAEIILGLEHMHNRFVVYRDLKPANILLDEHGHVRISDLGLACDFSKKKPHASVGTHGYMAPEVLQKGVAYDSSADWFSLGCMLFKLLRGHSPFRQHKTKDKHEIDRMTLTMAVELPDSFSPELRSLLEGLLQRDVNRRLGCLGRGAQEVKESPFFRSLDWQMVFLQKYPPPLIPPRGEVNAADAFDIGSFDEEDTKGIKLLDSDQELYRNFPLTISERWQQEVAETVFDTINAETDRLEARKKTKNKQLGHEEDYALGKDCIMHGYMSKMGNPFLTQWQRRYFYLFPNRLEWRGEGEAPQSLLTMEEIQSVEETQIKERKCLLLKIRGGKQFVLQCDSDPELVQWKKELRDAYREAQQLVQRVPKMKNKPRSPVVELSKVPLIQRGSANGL
In short: (§1)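 Radiometric kinase assay using tubulin as phosphoacceptor and [γ-32P]ATP. Inhibitor was preincubated with the kinase for the stated time (here 4 h) before the reaction. IC50 came from dose–response curves. Most runs were three independent experiments in duplicate; some GRK5/GRK6 4 h runs were done twice in duplicate.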

[5] = Inhibition of bovine GRK6 using tubulin as substrate measured after 4 hrs by [gamma-32P]-ATP assay; parameters: species or system Bos taurus; in short: as §1
[6] = Selectivity index, ratio of IC50 for bovine GRK2 to IC50 for human GRK5
In short: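 Selectivity is the GRK2 IC50 divided by the GRK5 IC50. Both values come from the tubulin/[γ-32P]ATP radiometric assay. The GRK5 value used is from the longest inhibitor preincubation tested.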

Rhodopsin kinase GRK1 [7] = target: T1, Rhodopsin kinase GRK1; test: Inhibition of bovine GRK1 using tubulin as substrate measured after 4 hrs by [gamma-32P]-ATP assay; in short: as §1
[8] = target: G protein-coupled receptor kinase 5 (Bos taurus, UniProt P43249, C474S); test: Inhibition of bovine GRK5 C474S mutant using tubulin as substrate measured after 4 hrs by [gamma-32P]-ATP assay
Sequence of G protein-coupled receptor kinase 5 (Bos taurus, UniProt P43249, C474S) (P43249 whole entry C474S): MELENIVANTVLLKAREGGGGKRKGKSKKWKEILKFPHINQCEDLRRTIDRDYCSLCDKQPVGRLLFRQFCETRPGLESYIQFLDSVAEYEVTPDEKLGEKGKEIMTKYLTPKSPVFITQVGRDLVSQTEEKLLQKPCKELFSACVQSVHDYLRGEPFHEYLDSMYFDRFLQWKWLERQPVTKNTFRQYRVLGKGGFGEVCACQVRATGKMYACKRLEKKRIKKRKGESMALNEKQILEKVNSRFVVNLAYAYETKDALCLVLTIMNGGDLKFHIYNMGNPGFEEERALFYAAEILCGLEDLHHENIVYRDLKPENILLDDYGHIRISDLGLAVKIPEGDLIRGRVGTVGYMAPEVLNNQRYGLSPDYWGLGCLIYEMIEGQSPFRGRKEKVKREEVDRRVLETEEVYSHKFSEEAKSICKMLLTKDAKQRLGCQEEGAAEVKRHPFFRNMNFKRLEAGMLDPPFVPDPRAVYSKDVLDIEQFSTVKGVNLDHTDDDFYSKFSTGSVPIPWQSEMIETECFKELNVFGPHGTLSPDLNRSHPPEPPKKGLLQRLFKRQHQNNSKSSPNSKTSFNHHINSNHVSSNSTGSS

T2 sequence (P34947 whole entry): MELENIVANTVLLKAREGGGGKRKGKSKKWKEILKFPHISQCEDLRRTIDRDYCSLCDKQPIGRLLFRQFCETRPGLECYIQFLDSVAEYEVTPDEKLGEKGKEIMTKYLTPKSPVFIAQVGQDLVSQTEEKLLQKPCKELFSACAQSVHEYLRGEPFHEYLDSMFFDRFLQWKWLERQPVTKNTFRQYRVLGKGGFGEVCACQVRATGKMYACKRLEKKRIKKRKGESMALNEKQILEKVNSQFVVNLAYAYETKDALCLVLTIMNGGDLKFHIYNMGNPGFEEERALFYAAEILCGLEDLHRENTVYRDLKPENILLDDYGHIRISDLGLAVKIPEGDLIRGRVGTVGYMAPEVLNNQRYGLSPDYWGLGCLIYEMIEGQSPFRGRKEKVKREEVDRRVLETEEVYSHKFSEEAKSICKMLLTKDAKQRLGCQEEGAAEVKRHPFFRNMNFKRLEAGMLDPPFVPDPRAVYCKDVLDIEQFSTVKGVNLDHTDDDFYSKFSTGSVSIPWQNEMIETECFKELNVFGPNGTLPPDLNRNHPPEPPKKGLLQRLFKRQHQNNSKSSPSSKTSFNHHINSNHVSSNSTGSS

| Compound | IC50 [4] [µM] | IC50 [5] [µM] | also measured |
| --- | --- | --- | --- |
| CCCN1CCC(c2ccc(Nc3nc(Nc4cc(F)ccc4C(N)=O)c4cc[nH]c4n3)c(OC)c2)CC1 [GSK-1326255A] |  |  | IC50 (Rhodopsin kinase GRK1 [1]): > 100 µM; IC50 [2]: 2.5 µM |
| CNC(=O)c1ccccc1Nc1nc(Nc2cc(CNC(=O)/C=C/CN(C)C)ccc2OC)nc2[nH]ccc12 | 2.1 | 2.6 | IC50 [3]: 4.8 µM; Ratio IC50 [6]: 0.4 |
| CNC(=O)c1ccccc1Nc1nc(Nc2ccc(CNC(=O)/C=C/CN(C)C)cc2OC)nc2[nH]ccc12 | > 100 | > 100 |  |
| C=CC(=O)Nc1ccc(Nc2nc(Nc3ccccc3C(N)=O)c3cc[nH]c3n2)c(OC)c1 |  | 0.41 |  |
| CC#CC(=O)NCc1ccc(Nc2nc(Nc3ccccc3C(=O)NC)c3cc[nH]c3n2)c(OC)c1 | > 100 | > 100 |  |
| CCC(=O)NCc1ccc(OC)c(Nc2nc(Nc3ccccc3C(=O)NC)c3cc[nH]c3n2)c1 | 2.9 | > 100 | IC50 [3]: > 100 µM; Ratio IC50 [6]: < 0.01 |
| C=CC(=O)NCc1ccc(Nc2nc(Nc3ccccc3C(=O)NC)c3cc[nH]c3n2)c(OC)c1 | > 100 | > 100 |  |
| COc1cc(NC(=O)/C=C/CN(C)C)ccc1Nc1nc(Nc2ccccc2C(N)=O)c2cc[nH]c2n1 | 0.68 |  | IC50 (Rhodopsin kinase GRK1 [7]): 0.76 µM |
| COc1cc2c(cc1Nc1nc(Nc3ccsc3C(N)=O)c3cc[nH]c3n1)N(C(=O)CN(C)C)CCC2(C)C [GSK-2163632A] |  |  | IC50 (Rhodopsin kinase GRK1 [1]): 0.13 µM; IC50 [2]: 3.2 µM |
| CCC(=O)Nc1ccc(OC)c(Nc2nc(Nc3ccccc3C(N)=O)c3cc[nH]c3n2)c1 |  | > 100 |  |
| CCC(=O)NCc1ccc(Nc2nc(Nc3ccccc3C(=O)NC)c3cc[nH]c3n2)c(OC)c1 | > 100 | > 100 | IC50 [3]: > 100 µM; IC50 [8]: 100 µM |
| CC#CC(=O)NCc1ccc(OC)c(Nc2nc(Nc3ccccc3C(=O)NC)c3cc[nH]c3n2)c1 | > 100 | > 100 | IC50 [3]: > 100 µM |
| COc1ccc(NC(=O)/C=C/CN(C)C)cc1Nc1nc(Nc2ccccc2C(N)=O)c2cc[nH]c2n1 | 2.7 |  | IC50 (Rhodopsin kinase GRK1 [7]): 2.1 µM |
| C=CS(=O)(=O)NCc1ccc(OC)c(Nc2nc(Nc3ccccc3C(=O)NC)c3cc[nH]c3n2)c1 | > 100 | 2.5 | IC50 [3]: 7.1 µM; Ratio IC50 [6]: > 14 |
| C=CS(=O)(=O)NCc1ccc(Nc2nc(Nc3ccccc3C(=O)NC)c3cc[nH]c3n2)c(OC)c1 | > 100 | 7.7 |  |
| C=CC(=O)NCc1ccc(OC)c(Nc2nc(Nc3ccccc3C(=O)NC)c3cc[nH]c3n2)c1 | 3.2 | 18 |  |
| CCCN1CCC(Oc2cc(Nc3nc(Nc4cccc(F)c4C(N)=O)c4cc[nH]c4n3)c(OC)cc2Cl)CC1 [GSK-1713088A] |  |  | IC50 [2]: 3.2 µM |
